Source: PubChem
Only some compounds are listed: those with a hit (about 2.1% of all), similar ones and a draw of the others.
hK5 inh = blocks human kallikrein 5 protease activity. recombinant hK5, fluorogenic AMC substrate cleavage. hit rate 0.59% among 210,000. Q9Y337. inhibition, % at 5 µM;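 active = inhibition of 40% or more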
Target sequence (Q9Y337 67-293 limits assumed): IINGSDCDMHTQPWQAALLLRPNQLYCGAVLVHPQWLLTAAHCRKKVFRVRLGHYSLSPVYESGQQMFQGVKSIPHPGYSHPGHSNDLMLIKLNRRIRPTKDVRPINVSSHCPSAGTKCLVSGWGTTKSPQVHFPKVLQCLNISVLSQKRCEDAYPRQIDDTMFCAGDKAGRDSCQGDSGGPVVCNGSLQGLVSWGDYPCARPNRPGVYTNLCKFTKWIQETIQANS
Thrombin inh = inhibitors of human thrombin | alpha-thrombin, Boc-VPR-AMC fluorogenic substrate cleavage | inhibition, % at 5 µM | hit rate 0.26% among 220,000 | AID 1046;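 active = inhibition at or above 40%; inactive = inhibition below 40%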
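Test system: human alpha-thrombin; medium: pH 7.5 Tris-saline with Tween 20; times: reaction at room temperature; signal: AMC fluorescence at 355 nm excitation and 460 nm emission; also added: Boc-VPR-AMC substrate, 15 µM final; dosing: one concentration per compound, 5 µM, with 0.2% DMSO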
EP2 antag = EP2 receptor (human) inhibition | hit rate 0.52% among 260,000 | P43116 | AID 1422 | C6 glioma cells expressing human EP2, cAMP TR-FRET; cells stimulated with saturating PGE2 | inhibition, % at 25 µM;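 active = percent inhibition above 40 after rounding to a whole number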;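 also: rat C6 glioma host cells with rolipram phosphodiesterase inhibitor present; the protocol text gives 20 µM as final concentration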
Target sequence (P43116 whole entry, looked up): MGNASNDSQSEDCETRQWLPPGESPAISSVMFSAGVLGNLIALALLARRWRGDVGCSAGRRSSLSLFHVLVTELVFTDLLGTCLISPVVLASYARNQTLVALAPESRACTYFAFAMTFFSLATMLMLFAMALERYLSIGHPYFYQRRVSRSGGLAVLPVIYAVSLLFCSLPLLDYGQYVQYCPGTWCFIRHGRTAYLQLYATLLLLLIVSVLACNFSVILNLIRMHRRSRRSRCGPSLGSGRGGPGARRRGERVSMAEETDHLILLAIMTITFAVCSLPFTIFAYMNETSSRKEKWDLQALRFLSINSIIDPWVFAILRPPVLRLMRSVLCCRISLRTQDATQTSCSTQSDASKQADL
FXIIa inh 1536 = inhibitors of human coagulation factor XIIa. purified FXIIa, Boc-QGR-AMC fluorogenic substrate, 2 h. inhibition, % at 5 µM. hit rate 0.3% among 220,000. AID 800; in the data active = inhibition above about 40%
FXIa inh = inhibitors of human coagulation factor XIa; P03951; inhibition, % at 5 µM; purified FXIa, Boc-Glu-Ala-Arg-AMC fluorogenic substrate; hit rate 0.14% among 220,000;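 active = inhibition of at least 40%; inactive = inhibition below 40%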;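 also: fluorescence of freed AMC excited at 355 nm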
EP2 modulator = EP2 receptor (human) modulation. induction, % at 25 µM. EP2-expressing cells, cAMP HTRF FRET, PGE2 co-stimulation. hit rate 0.83% among 260,000;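 active = compounds whose cAMP rise, as percent of the full-agonist control response, exceeds 60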;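 also: rat C6 glioma line stably carrying human EP2 under a CMV promoter; the protocol text gives 20 µM as final concentration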
EP2 confirm = human EP2 receptor cAMP induction, negative in counter-screens. shares compounds with EP2 modulator. C6 glioma EP2 cells, cAMP HTRF induction; plus low (about EC15) PGE2 agonist. calls only at 20 µM (by protocol). hit rate 47% among 1,300. AID 1080;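 active = cAMP induction above 50% in the main assay while under 30% in all four parallel counter assays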;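 also: rat C6 glioma cells stably expressing human EP2 receptor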
Each line names hits and unclear results; the compound was inactive in the other large screens (follow-up assays come after a bar, where shown); ! = a repeat was not active.

COc1ccc(S(=O)(=O)N2CCSC2c2ccco2)cc1 (stereo not given)	none (no result: hK5 inh, Thrombin inh, FXIIa inh 1536, FXIa inh)
COC(=O)C1=NN(c2ccccc2)C2(S1)S/C(=C\c1ccccc1)C(=O)N2c1ccccc1 (stereo not given)	none
CC(C)Cc1nc(SCc2cccnc2)c2c(=O)n(C)c(=O)n(C)c2n1	EP2 modulator 63 | EP2 confirm inactive
COC(=O)c1c(NC(=O)c2ccoc2C)sc2c1CCC2	none
CCc1cc(-c2[nH]ncc2-c2ccc3c(c2)OCO3)c(O)cc1O	none (no result: EP2 antag) | EP2 confirm inactive
COc1ccc(-c2nnc(NC(=O)CC3CCCCC3)s2)cc1	none (no result: hK5 inh, Thrombin inh, FXIIa inh 1536, FXIa inh)
c1ccc(Cn2nc(-c3ccccc3)nc2-c2ccccc2)cc1	none
CCOC(=O)c1c(N)sc(N)c1C(=O)OCC	none
COc1ccc2c(c1OC)C(=O)O[C@H]2[C@H]1c2c(cc3c(c2OC)OCO3)CCN1C	EP2 modulator 67.9 (no result: hK5 inh, Thrombin inh, FXIIa inh 1536, FXIa inh)
CCCn1c(SCc2ccc(Cl)cc2)nc2c1c(=O)[nH]c(=O)n2C	none
CO/N=C/C(=N\Nc1ccc(C)cc1)C(=O)c1ccc(OC)cc1	none
CCN(CC)CCCNC(=O)c1cc2cc(OC)ccc2oc1=O	none (no result: hK5 inh, Thrombin inh, FXIIa inh 1536, FXIa inh)
CCOC(=O)c1c(NC(=O)c2cccs2)sc2c1CCN(C(=O)OCC)C2	none | EP2 confirm active
Cc1cccc(-n2c(CCn3nc(C)c([N+](=O)[O-])c3C)n[nH]c2=S)c1	EP2 modulator 61 | EP2 confirm inactive
COc1ccccc1N1CCN(S(=O)(=O)CC23CCC(CC2=O)C3(C)C)CC1 (stereo not given)	none
Cc1ccnc(N2C(=O)c3ccccc3C2Nc2ccccc2Cl)c1 (stereo not given)	none
CCCCCCn1c(COc2ccccc2F)nnc1SCC(=O)N1c2ccccc2NC(=O)C1(C)C	EP2 modulator 64.3 | EP2 confirm inactive
COc1ccc(-c2[nH]ncc2N=Nc2ccccc2)cc1	EP2 modulator 62
Cc1ccc(S(=O)(=O)NCC(=O)OCN2C(=O)c3ccccc3C2=O)cc1	EP2 modulator 67 | EP2 confirm inactive
CC1(C)Cc2nc3nc(SCC(=O)Nc4ccccc4)nc(N)c3cc2CO1	EP2 modulator 70.8 (no result: hK5 inh) | EP2 confirm active
COc1ccc(S(=O)(=O)NC(C)C(=O)Nc2ccccc2F)cc1 (stereo not given)	none
O=C(c1ccc(Cl)cc1)c1oc2ccccc2c1CS(=O)c1ccccc1 (stereo not given)	EP2 modulator 71 | EP2 confirm active
COC(=O)c1ccc(NC(=O)C(=O)N2CCN(C(=S)NCC3CCCO3)CC2)cc1 (stereo not given)	none (no result: hK5 inh, Thrombin inh, FXIIa inh 1536, FXIa inh)
O=C(COc1cccc2ccccc12)N1c2ccccc2CCc2ccccc21	EP2 modulator 66 | EP2 confirm active
Cc1occc1-c1nn(CC(=O)N(C(C)C)C(C)C)c(=O)o1	none (no result: hK5 inh, Thrombin inh, FXIIa inh 1536, FXIa inh)
COc1ccc2cc1Oc1ccc(cc1)C[C@H]1c3c(cc(OC)c4c3Oc3cc5c(cc3O4)CCN[C@H]5C2)CCN1C	EP2 antag 46.9 (no result: hK5 inh, Thrombin inh, FXIIa inh 1536, FXIa inh)
CCn1c(CSc2nc3ccccc3s2)n[nH]c1=S	none
COc1ccc(NC(=O)C2CCCN2S(=O)(=O)c2ccc(C)cc2)cc1 (stereo not given)	none
CCOc1nc2cccc(C(=O)OC(C)OC(=O)OC3CCCCC3)c2n1Cc1ccc(-c2ccccc2-c2nn[nH]n2)cc1 (stereo not given)	none (no result: hK5 inh, Thrombin inh, FXIIa inh 1536, FXIa inh) | EP2 confirm inactive
COC(=O)c1ccc(-n2nc(C(F)(F)F)c3c2-c2ccoc2CC3)cc1	EP2 modulator 72 | EP2 confirm inactive
Cn1c(=O)c(NCCc2ccccc2)c2c3c(cccc31)C(=O)c1ccccc1-2	EP2 modulator 77 | EP2 confirm active
Cc1ccc(S(=O)(=O)c2c(C)cc(C)nc2Cl)cc1	none
COC(=O)c1c(NC(=S)NN2CCOCC2)sc2c1CCCC2	none | EP2 confirm inactive
COc1ccc(N2CCN(c3ccc(NC(=O)C4CCCCC4)cc3C#N)CC2)cc1	none
COc1ccc(-c2cc(C(=O)N3CC4(C)CC3CC(C)(C)C4)no2)cc1 (stereo not given)	none
CCC(=O)N1N=C(c2cccc(NS(C)(=O)=O)c2)CC1c1cccc(OC)c1OC (stereo not given)	none (no result: hK5 inh, Thrombin inh, FXIIa inh 1536, FXIa inh)
CCN(CC)C(=O)c1sc(NC(=O)c2cccc(F)c2)c(C#N)c1C	none (no result: hK5 inh, Thrombin inh, FXIIa inh 1536, FXIa inh)
COc1ccc(-c2c3c([nH]c(=S)c2C#N)CCC3)cc1	EP2 modulator 76.8 | EP2 confirm inactive
Cc1cccc2cc(C(c3nnnn3C3CCCCC3)N3CCN(Cc4ccccc4)CC3)c(=O)[nH]c12 (stereo not given)	none (no result: hK5 inh, Thrombin inh, FXIIa inh 1536, FXIa inh)
CCN1C(c2ccccc2)C(C)C(=O)C(C)C1c1ccccc1 (stereo not given)	EP2 modulator 71 | EP2 confirm active
O=C(O)c1nc2nc(Cl)c(Cl)nc2[nH]1	EP2 modulator 63! | EP2 confirm inactive
COC(=O)c1c(NC(=O)CSc2nnc3n2C(C)(C)Cc2ccccc2-3)sc(C(C)=O)c1C	none (no result: hK5 inh, Thrombin inh, FXIIa inh 1536, FXIa inh)
COc1ccc(CCNc2c(-c3ccc(O)cc3)nc3cnccn23)cc1OC	none (no result: hK5 inh, Thrombin inh, FXIIa inh 1536, FXIa inh)
COc1ccccc1CN(C(=O)c1cc2ccccc2oc1=O)C1CCCC1	none (no result: hK5 inh, Thrombin inh, FXIIa inh 1536, FXIa inh)
Cc1ccnc(N2CCCC(C(=O)Nc3cccc4ccccc34)C2)n1 (stereo not given)	none (no result: hK5 inh, Thrombin inh, FXIIa inh 1536, FXIa inh)
COc1cc(C(=O)N2CCC(C(=O)c3nc4ccccc4s3)CC2)cc(OC)c1OC	none (no result: hK5 inh, Thrombin inh, EP2 antag, FXIIa inh 1536, FXIa inh)
CCOC(=O)c1c(NC(=O)c2cccs2)sc(C)c1CC	none | EP2 confirm inactive
Cc1ccc(CN(CCCN2CCOCC2)Cc2c(C)nc3sccn23)o1	none (no result: hK5 inh, Thrombin inh, FXIIa inh 1536, FXIa inh)
O=C(NC1CCCC1)C1CCCN1C(=O)Nc1ccccc1Cl (stereo not given)	none (no result: EP2 antag)
CCOCc1nnc(NC(=O)c2ccc(NC(=O)C(C)C)cc2)s1	none (no result: hK5 inh, Thrombin inh, FXIIa inh 1536, FXIa inh)
CCOC(=O)C(C)(C)Sc1nnc(COc2ccccc2)n1CC	none (no result: hK5 inh, Thrombin inh, FXIIa inh 1536, FXIa inh)
COC(=O)C1C(c2ccccc2)C(C(=O)OCc2ccco2)C1c1ccccc1 (stereo not given)	EP2 modulator 67.7 | EP2 confirm inactive
Cc1nc2c(c(C)nn2-c2ccccc2)c(C)c1Cl	EP2 modulator 77.1 | EP2 confirm inactive
COc1ccc(C)cc1N(C(=O)c1ccccc1)c1nc2ccccc2s1	none
CC1(C)Cc2c(cnn2-c2ccc(F)cc2)C(NC(=O)Cc2ccc3c(c2)OCO3)C1 (stereo not given)	none (no result: hK5 inh, Thrombin inh, FXIIa inh 1536, FXIa inh)
COc1ccc(-c2cc(-c3ccccc3)nc(N3CCCC3)n2)cc1OC	EP2 modulator 63.8 | EP2 confirm inactive
COC(=O)c1c(NC(=O)C2CC2)sc2c1CCCC2	none | EP2 confirm inactive
NNC1=NC2CS(=O)(=O)CC2S1 (stereo not given)	none (no result: hK5 inh, Thrombin inh, FXIIa inh 1536, FXIa inh)
CC(=O)Nc1cc(C(F)(F)F)ccc1Oc1cccc(Br)c1	none
CCCCn1c(=O)c2ccccc2c2ccccc2c1=O	EP2 modulator 82 | EP2 confirm active
COc1cccc(-c2nc(N3CC(C)CC(C)C3)c3ccccc3n2)c1O (stereo not given)	EP2 modulator 70 (no result: EP2 antag) | EP2 confirm active
CCc1ccccc1NC1c2ccccc2C(=O)N1c1cc(C)ccn1 (stereo not given)	EP2 modulator 81.2 | EP2 confirm inactive
O=C(Nc1ccc(Nc2ccccc2)cc1)c1cccs1	none (no result: hK5 inh, Thrombin inh, FXIIa inh 1536, FXIa inh)
CC(C)OC(=O)c1c(NC(=O)CCn2nnc3ccccc32)sc2c1CCCC2	none | EP2 confirm inactive
Cc1cccc(Oc2nc(-c3ccccn3)nc3ccccc23)c1	none
O=C(c1cc2sccc2n1Cc1ccccc1)N1CCCCC1	none (no result: hK5 inh, Thrombin inh, FXIIa inh 1536, FXIa inh)
